One test concerns A498. The test is described as follows: Growth inhibition of human A498 cells assessed as cell growth at 10 uM after 48 hrs by MTT assay; values are per cent of control. Conditions: A498, 48 h. For orientation: Formazan colour is commonly taken as a measure of viable cells.
The subject of a further test is NCI-H23. The test is described as follows: Growth inhibition of human NCI-H23 cells assessed as cell growth at 10 uM after 48 hrs by MTT assay; values are per cent of control. The following applies: NCI-H23, 48 h.
The subject of a further test is HCC 2998. Kind of test: Growth inhibition of human HCC2998 cells assessed as cell growth at 10 uM after 48 hrs by MTT assay; values are per cent of control. Conditions: HCC 2998, 48 h.
Test [1] deals with T1, NAD-dependent protein deacetylase sirtuin-1 (Homo sapiens) (UniProt Q96EB6).
T1 sequence (whole entry): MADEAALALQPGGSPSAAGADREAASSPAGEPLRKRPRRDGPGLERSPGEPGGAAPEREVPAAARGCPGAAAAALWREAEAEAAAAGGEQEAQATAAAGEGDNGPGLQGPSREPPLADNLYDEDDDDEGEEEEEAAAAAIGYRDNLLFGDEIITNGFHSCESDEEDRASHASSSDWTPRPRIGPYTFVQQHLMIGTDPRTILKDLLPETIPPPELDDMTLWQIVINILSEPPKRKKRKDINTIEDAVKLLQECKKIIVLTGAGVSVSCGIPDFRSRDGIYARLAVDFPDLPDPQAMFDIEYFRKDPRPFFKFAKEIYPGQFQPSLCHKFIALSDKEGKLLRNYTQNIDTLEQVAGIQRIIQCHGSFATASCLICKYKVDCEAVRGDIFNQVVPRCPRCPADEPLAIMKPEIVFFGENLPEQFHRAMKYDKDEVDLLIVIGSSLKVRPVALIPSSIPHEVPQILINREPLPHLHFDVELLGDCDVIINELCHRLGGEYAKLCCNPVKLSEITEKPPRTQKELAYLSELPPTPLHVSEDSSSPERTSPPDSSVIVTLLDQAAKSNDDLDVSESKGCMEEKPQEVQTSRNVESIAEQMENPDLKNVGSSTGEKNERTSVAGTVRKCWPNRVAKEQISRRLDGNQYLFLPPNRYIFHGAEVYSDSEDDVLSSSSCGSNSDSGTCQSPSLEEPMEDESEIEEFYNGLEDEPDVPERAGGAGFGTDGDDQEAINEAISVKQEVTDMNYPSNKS
Kind of test: Inhibition of human SIRT1 assessed as enzyme activity using Fluor-de-Lys as substrate at 100 uM by fluorometry. The gist of the method: (§1)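 Commercial Fluor-de-Lys kit, substrate human p53 379–382 peptide (Arg-His-Lys-Lys(Ac)). Human Sirt1 or Sirt2 was incubated with substrate, NAD+ and compound at 1 mM, also tested at 100 µM. Fluorescence scales with Lys382 deacetylation. Activity is expressed relative to control, mean ± S.E.M. of 3–4 replicates.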

The subject of a further test is DU-145. The test is described as follows: Growth inhibition of human DU145 cells assessed as cell growth at 10 uM after 48 hrs by MTT assay; values are per cent of control. Conditions: DU-145, 48 h.
The next test concerns IGROV-1. The test is described as follows: Growth inhibition of human IGROV1 cells assessed as cell growth at 10 uM after 48 hrs by MTT assay; values are per cent of control. The following applies: IGROV-1, 48 h.
The next test has as its system MOLT-4. Kind of test: Growth inhibition of human MOLT4 cells assessed as cell growth at 10 uM after 48 hrs by MTT assay; values are per cent of control. Conditions: MOLT-4, 48 h.
The subject of another test is OVCAR-8. The test is described as follows: Growth inhibition of human OVCAR8 cells assessed as cell growth at 10 uM after 48 hrs by MTT assay; values are per cent of control. The following applies: OVCAR-8, 48 h.
The subject of the next test is KM12. The test is described as follows: Growth inhibition of human KM12 cells assessed as cell growth at 10 uM after 48 hrs by MTT assay; values are per cent of control. Conditions: KM12, 48 h.
Another test has as its system M14. Kind of test: Growth inhibition of human M14 cells assessed as cell growth at 10 uM after 48 hrs by MTT assay; values are per cent of control. Conditions: M14, 48 h.
A further test deals with HeLa. Kind of test: Cytotoxicity against human HeLa cells assessed as cell death after 48 hrs.
A further test has as its system MDA-MB-231. The test is described as follows: Growth inhibition of human MDA-MB-231 cells assessed as cell growth at 10 uM after 48 hrs by MTT assay; values are per cent of control. Conditions: MDA-MB-231, 48 h.
Another test deals with SK-MEL-28. The test is described as follows: Increase in superoxide level in human SK-MEL-28 cells maintained in medium containing GF and glucose at 100 uM after 24 hrs by DHE-based fluorescence ssay. The format is functional, cell-based. The gist of the method: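 Cells (SK-MEL-28) were kept 24 h in growth medium (DMEM + 10% serum) with or without 100 µM compound; antimycin was the positive control. They were labelled at 37 °C with DHE (10 µmol/L, 1% DMSO) in Locke's containing 5 mmol/L pyruvate for 40 min, stopped on ice and trypsinized. Flow-cytometric MFI of 10,000 cells, corrected for unlabelled autofluorescence; 3–4 separate experiments.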

Another test concerns SNB-75. Kind of test: Growth of human SNB75 cells assessed as cell growth at 10 uM after 48 hrs by MTT assay. The following applies: SNB-75, 48 h.
The test system of another test is CAKI-1. The test is described as follows: Growth inhibition of human Caki1 cells assessed as cell growth at 10 uM after 48 hrs by MTT assay; values are per cent of control. Conditions: CAKI-1, 48 h.
The target of test [2] is T1, NAD-dependent protein deacetylase sirtuin-1 (Homo sapiens). The test is described as follows: Inhibition of human SIRT1 assessed as enzyme activity using Fluor-de-Lys as substrate at 1 mM by fluorometry. The arrangement: scale not given: the % may be the effect or the level left. The gist of the method:
as §1

A further test has as its system NCI-H322M. Kind of test: Growth of human NCI-H322M cells assessed as cell growth at 10 uM after 48 hrs by MTT assay.
For a further test, the system named is SF-268. Kind of test: Growth inhibition of human SF268 cells assessed as cell growth at 10 uM after 48 hrs by MTT assay; values are per cent of control. The following applies: SF-268, 48 h.

Molecules are shown by their SMILES. Calls of active or inactive are those of the source. No cut-off for these calls is given here.

In the case of `c1cncc(-c2cnn[nH]2)c1`, the growth, % of control at 10 µM with A498 is 105%; in the test on NCI-H23, 89.6%; in the test with HCC 2998, 77.3%; in the test with DU-145, 96.3%; in the test on IGROV-1, 113%; in the test with MOLT-4, 101%. Moreover, the growth, % of control at 10 µM with OVCAR-8 was 49.8%; in the test with KM12 it was 116%; in the test with M14, 72.5%; in the test on MDA-MB-231, 103%; in the test on SNB-75 it was 93%; with CAKI-1, 95.1%. For the same compound, the results for the growth, % of control at 10 µM in the test on NCI-H322M and in the test with SF-268 were 104% and 113%, respectively. Moreover, the inhibition result in [1] was “inactive”. Besides, the IC50 in the test with HeLa was found to be 4.7 µM. In addition, the outcome in the test with SK-MEL-28 was Active. The Activity in test [2] came out at 88%.

In general, IC50 refers to the concentration needed to halve the response being measured.

For the origin of these results see ChEMBL document CHEMBL2062496, “Identification of a sirtuin 3 inhibitor that displays selectivity over sirtuin 1 and 2” (Eur J Med Chem, 2012).
